Measurements taken from ChEMBL document CHEMBL1240350, “In vitro activity of CEM-101 against Streptococcus pneumoniae and Streptococcus pyogenes with defined macrolide resistance mechanisms” (Antimicrob Agents Chemother, 2010).
≈ marks a conversion by molar mass, not a printed value.

Legend:
[1] = test system: Streptococcus pneumoniae; experiment: Antibacterial activity against macrolide-resistant Streptococcus pneumoniae 1076 harboring erm(B) and mef(A) gene after 14 passages and 10 compound-free subculturing by retest method; assay type: functional
Procedure, shortened: (§1)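 Multistep selection by daily serial passage in subinhibitory drug concentrations. Medium was cation-adjusted Mueller-Hinton broth plus 5% lysed horse blood. Each day the next inoculum came from the tube 1–2 dilutions below the MIC whose turbidity matched the growth control, for up to 50 days. Clone MICs by CLSI macrodilution; identity to the parent confirmed by SmaI PFGE.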

[2] = test system: Streptococcus pyogenes; experiment: Antibacterial activity against macrolide-resistant Streptococcus pyogenes 2011 harboring mef(A) gene after 50 passages following overnight incubation by agar dilution method
[3] = test system: Streptococcus pneumoniae; experiment: Antibacterial activity against macrolide-susceptible Streptococcus pneumoniae 1077 after overnight incubation by agar dilution method; assay type: functional
[4] = test system: Streptococcus pyogenes; experiment: Antibacterial activity against Streptococcus pyogenes harboring mef(A) gene after overnight incubation by agar dilution method; assay type: functional
Procedure, shortened: (§2)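 Clinical isolates collected 1998–2008, with macrolide-resistance genes confirmed by PCR. MICs by agar dilution on Mueller-Hinton agar with 5% sheep blood. Inoculum 10^4 CFU/spot, incubated overnight at 35°C in ambient air. S. pneumoniae ATCC 49619 was the quality-control strain in every run.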

[5] = test system: Streptococcus pneumoniae; experiment: Antibacterial activity against macrolide-resistant Streptococcus pneumoniae 1635 harboring erm(A) gene after overnight incubation by agar dilution method; assay type: functional
[6] = test system: Streptococcus pyogenes; experiment: Antibacterial activity against macrolide-resistant Streptococcus pyogenes harboring erm(A) gene after overnight incubation by agar dilution method; assay type: functional
Procedure, shortened: (§3)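 Agar dilution MICs on Mueller-Hinton agar with 5% sheep blood. Inoculum 10^4 CFU/spot, incubated overnight at 35°C in ambient air. Clinical S. pneumoniae or group A streptococcal isolates; resistance genotypes (erm(B), erm(A), mef(A)/mef(E)) were assigned by PCR. S. pneumoniae ATCC 49619 served as QC strain in each run. Range, MIC50 and MIC90 reported per phenotype group.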

[7] = test system: Streptococcus pyogenes; experiment: Antibacterial activity against macrolide-susceptible Streptococcus pyogenes 2132 after overnight incubation by agar dilution method
[8] = test system: Streptococcus pneumoniae; experiment: Antibacterial activity against macrolide-susceptible Streptococcus pneumoniae 7127 harboring S20N mutation in L4 ribosomal protein and A105V mutation in L22 ribosomal protein after 38 passages and 10 compound-free subculturing by retest method; assay type: functional
[9] = test system: Streptococcus pyogenes; experiment: Antibacterial activity against macrolide-resistant Streptococcus pyogenes 237 harboring mutation in L4 ribosomal protein after overnight incubation by agar dilution method
[10] = test system: Streptococcus pyogenes; experiment: Antibacterial activity against Streptococcus pyogenes harboring erm(B) gene after overnight incubation by agar dilution method; assay type: functional; procedure, shortened: as §2
[11] = test system: Streptococcus pneumoniae; experiment: Antibacterial activity against Streptococcus pneumoniae harboring erm(B) gene after overnight incubation by agar dilution method; assay type: functional; procedure, shortened: as §2
[12] = test system: Streptococcus pneumoniae; experiment: Antibacterial activity against macrolide-resistant Streptococcus pneumoniae 2686 harboring mutation in L4 ribosomal protein after overnight incubation by agar dilution method; assay type: functional
[13] = test system: Streptococcus pneumoniae; experiment: Antibacterial activity against macrolide-resistant Streptococcus pneumoniae 2686 harboring mutation in L4 ribosomal protein after 22 passages and 10 compound-free subculturing by retest method; assay type: functional
[14] = test system: Streptococcus pyogenes; experiment: Antibacterial activity against macrolide-resistant Streptococcus pyogenes 237 harboring mutation in L4 ribosomal protein after 20 passages and 10 compound-free subculturing by retest method
[15] = test system: Streptococcus pyogenes; experiment: Antibacterial activity against macrolide-resistant Streptococcus pyogenes 237 harboring mutation in L4 ribosomal protein after 43 passages and 10 compound-free subculturing by retest method
[16] = test system: Streptococcus pyogenes; experiment: Antibacterial activity against macrolide-resistant Streptococcus pyogenes 2094 harboring erm(A) gene after 34 passages and 10 compound-free subculturing by retest method
[17] = test system: Streptococcus pneumoniae; experiment: Antibacterial activity against macrolide-resistant Streptococcus pneumoniae 24 harboring erm(B) gene after 14 passages and 10 compound-free subculturing by retest method; assay type: functional; conditions: Streptococcus pneumoniae, 24; read-out: MIC; procedure, shortened: as §1
[18] = test system: Streptococcus pneumoniae; experiment: Antibacterial activity against macrolide-resistant Streptococcus pneumoniae harboring mef(A) gene after overnight incubation by agar dilution method; assay type: functional; procedure, shortened: as §3
[19] = test system: Streptococcus pneumoniae; experiment: Antibacterial activity against macrolide-resistant Streptococcus pneumoniae 3009 harboring mutation in 23S rRNA after 25 passages and 10 compound-free subculturing by retest method; assay type: functional
[20] = test system: Streptococcus pyogenes; experiment: Antibacterial activity against macrolide-resistant Streptococcus pyogenes 2094 harboring erm(A) gene after 43 passages and 10 compound-free subculturing by retest method
[21] = test system: Streptococcus pyogenes; experiment: Antibacterial activity against macrolide-resistant Streptococcus pyogenes 2368 harboring erm(B) gene after 6 passages and 10 compound-free subculturing by retest method
[22] = test system: Streptococcus pyogenes; experiment: Antibacterial activity against macrolide-resistant Streptococcus pyogenes 2094 harboring erm(A) gene after overnight incubation by agar dilution method
[23] = test system: Streptococcus pneumoniae; experiment: Antibacterial activity against macrolide-resistant Streptococcus pneumoniae 2686 harboring mutation in L4 ribosomal protein after 25 passages and 10 compound-free subculturing by retest method; assay type: functional
[24] = test system: Streptococcus pneumoniae; experiment: Antibacterial activity against macrolide-susceptible Streptococcus pneumoniae after overnight incubation by agar dilution method; assay type: functional; procedure, shortened: as §3
[25] = test system: Streptococcus pneumoniae; experiment: Antibacterial activity against macrolide-resistant Streptococcus pneumoniae 3665 harboring mef(A) gene after overnight incubation by agar dilution method; assay type: functional
[26] = test system: Streptococcus pneumoniae; experiment: Antibacterial activity against macrolide-susceptible Streptococcus pneumoniae 7127 harboring S20N mutation in L4 ribosomal protein and A105V mutation in L22 ribosomal protein after 29 passages and 10 compound-free subculturing by retest method; assay type: functional
[27] = test system: Streptococcus pneumoniae; experiment: Antibacterial activity against macrolide-resistant Streptococcus pneumoniae harboring erm(B) gene after overnight incubation by agar dilution method; assay type: functional; procedure, shortened: as §3
[28] = test system: Streptococcus pneumoniae; experiment: Antibacterial activity against Streptococcus pneumoniae harboring mef(A) gene after overnight incubation by agar dilution method; assay type: functional; procedure, shortened: as §2
[29] = test system: Streptococcus pneumoniae; experiment: Antibacterial activity against macrolide-susceptible Streptococcus pneumoniae 7127 harboring S20N mutation in L4 ribosomal protein and A105V mutation in L22 ribosomal protein after 15 passages and 10 compound-free subculturing by retest method; assay type: functional
[30] = test system: Streptococcus pyogenes; experiment: Antibacterial activity against macrolide-resistant Streptococcus pyogenes 2368 harboring erm(B) gene after overnight incubation by agar dilution method
[31] = test system: Streptococcus pneumoniae; experiment: Antibacterial activity against macrolide-resistant Streptococcus pneumoniae harboring mutation in L4 ribosomal protein after overnight incubation by agar dilution method; assay type: functional; procedure, shortened: as §3
[32] = test system: Streptococcus pneumoniae; experiment: Antibacterial activity against penicillin-susceptible Streptococcus pneumoniae after overnight incubation by agar dilution method; assay type: functional
Procedure, shortened: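 Agar dilution on Mueller-Hinton agar supplemented with 5% sheep blood. Inoculum 10^4 CFU/spot, incubated overnight at 35°C in ambient air. Test strains were clinical pneumococcal isolates. S. pneumoniae ATCC 49619 was included as the quality control strain in each run. MIC range, MIC50 and MIC90 were reported for each susceptibility category.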

Compound: CC[C@H]1OC(=O)[C@H](C)[C@@H](O[C@H]2C[C@@](C)(OC)[C@@H](O)[C@H](C)O2)[C@H](C)[C@@H](O[C@@H]2O[C@H](C)C[C@H](N(C)C)[C@H]2O)[C@](C)(OC)C[C@@H](C)C(=O)[C@H](C)[C@@H](O)[C@]1(C)O [CLARITHROMYCIN]
- MIC [1]: > 64 µg/mL
- MIC [2]: 8 µg/mL (≈ 10.7 µM)
- MIC [3]: 0.016 µg/mL (≈ 0.0214 µM)
- MIC50 [4]: 4 µg/mL (≈ 5.35 µM)
- MIC90 [4]: 8 µg/mL (≈ 10.7 µM)
- MIC [5]: 0.5 µg/mL (≈ 0.668 µM)
- MIC50 [6]: 2 µg/mL (≈ 2.67 µM)
- MIC90 [6]: > 64 µg/mL
- MIC [7]: 0.03 µg/mL (≈ 0.0401 µM)
- MIC [8]: 0.06 µg/mL (≈ 0.0802 µM)
- MIC [9]: 0.25 µg/mL (≈ 0.334 µM)
- MIC50 [10]: > 64 µg/mL
- MIC90 [10]: > 64 µg/mL
- MIC50 [11]: > 64 µg/mL
- MIC [12]: 8 µg/mL (≈ 10.7 µM)
- MIC [13]: 32 µg/mL (≈ 42.8 µM)
- MIC [14]: 1 µg/mL (≈ 1.34 µM)
- MIC [15]: 0.5 µg/mL (≈ 0.668 µM)
- MIC [16]: 1 µg/mL (≈ 1.34 µM)
- MIC [17]: > 64 µg/mL
- MIC50 [18]: 2 µg/mL (≈ 2.67 µM)
- MIC90 [18]: 4 µg/mL (≈ 5.35 µM)
- MIC [19]: 64 µg/mL (≈ 85.6 µM)
- MIC [20]: 8 µg/mL (≈ 10.7 µM)
- MIC [21]: > 64 µg/mL
- MIC [22]: 0.5 µg/mL (≈ 0.668 µM)
- MIC [23]: 16 µg/mL (≈ 21.4 µM)
- MIC50 [24]: 0.03 µg/mL (≈ 0.0401 µM)
- MIC90 [24]: 0.06 µg/mL (≈ 0.0802 µM)
- MIC [25]: 2 µg/mL (≈ 2.67 µM)
- MIC [26]: 0.5 µg/mL (≈ 0.668 µM)
- MIC50 [27]: > 64 µg/mL
- MIC50 [28]: 2 µg/mL (≈ 2.67 µM)
- MIC90 [28]: 4 µg/mL (≈ 5.35 µM)
- MIC [29]: 16 µg/mL (≈ 21.4 µM)
- MIC [30]: > 64 µg/mL
- MIC50 [31]: 16 µg/mL (≈ 21.4 µM)
- MIC90 [31]: 32 µg/mL (≈ 42.8 µM)
- MIC50 [32]: 1 µg/mL (≈ 1.34 µM)
- MIC90 [32]: > 64 µg/mL

Compound: CC[C@H]1OC(=O)[C@H](C)C(=O)[C@H](C)[C@@H](O[C@@H]2O[C@H](C)C[C@H](N(C)C)[C@H]2O)[C@](C)(OC)C[C@@H](C)C(=O)[C@H](C)[C@H]2N(CCCCn3cnc(-c4cccnc4)c3)C(=O)O[C@]12C [TELITHROMYCIN]
- MIC [1]: > 64 µg/mL
- MIC [2]: 1 µg/mL (≈ 1.23 µM)
- MIC [3]: 0.004 µg/mL (≈ 0.00493 µM)
- MIC50 [4]: 0.5 µg/mL (≈ 0.616 µM)
- MIC90 [4]: 1 µg/mL (≈ 1.23 µM)
- MIC [5]: 0.004 µg/mL (≈ 0.00493 µM)
- MIC50 [6]: 0.06 µg/mL (≈ 0.0739 µM)
- MIC90 [6]: 0.125 µg/mL (≈ 0.154 µM)
- MIC [7]: 0.008 µg/mL (≈ 0.00985 µM)
- MIC [8]: 0.03 µg/mL (≈ 0.0369 µM)
- MIC [9]: 0.06 µg/mL (≈ 0.0739 µM)
- MIC50 [10]: 8 µg/mL (≈ 9.85 µM)
- MIC90 [10]: 16 µg/mL (≈ 19.7 µM)
- MIC50 [11]: 0.06 µg/mL (≈ 0.0739 µM)
- MIC90 [11]: 1 µg/mL (≈ 1.23 µM)
- MIC [12]: 0.06 µg/mL (≈ 0.0739 µM)
- MIC [13]: 0.25 µg/mL (≈ 0.308 µM)
- MIC [14]: 1 µg/mL (≈ 1.23 µM)
- MIC [15]: 0.06 µg/mL (≈ 0.0739 µM)
- MIC [16]: 0.03 µg/mL (≈ 0.0369 µM)
- MIC50 [18]: 0.125 µg/mL (≈ 0.154 µM)
- MIC90 [18]: 0.25 µg/mL (≈ 0.308 µM)
- MIC [19]: 0.06 µg/mL (≈ 0.0739 µM)
- MIC [20]: 0.5 µg/mL (≈ 0.616 µM)
- MIC [21]: > 64 µg/mL
- MIC [22]: 0.03 µg/mL (≈ 0.0369 µM)
- MIC [23]: 0.5 µg/mL (≈ 0.616 µM)
- MIC50 [24]: 0.03 µg/mL (≈ 0.0369 µM)
- MIC90 [24]: 0.03 µg/mL (≈ 0.0369 µM)
- MIC [25]: 0.125 µg/mL (≈ 0.154 µM)
- MIC [26]: 0.016 µg/mL (≈ 0.0197 µM)
- MIC50 [27]: 0.06 µg/mL (≈ 0.0739 µM)
- MIC90 [27]: 1 µg/mL (≈ 1.23 µM)
- MIC50 [28]: 0.125 µg/mL (≈ 0.154 µM)
- MIC90 [28]: 0.25 µg/mL (≈ 0.308 µM)
- MIC [29]: 0.008 µg/mL (≈ 0.00985 µM)
- MIC [30]: 8 µg/mL (≈ 9.85 µM)
- MIC50 [31]: 0.125 µg/mL (≈ 0.154 µM)
- MIC90 [31]: 0.25 µg/mL (≈ 0.308 µM)
- MIC50 [32]: 0.06 µg/mL (≈ 0.0739 µM)
- MIC90 [32]: 0.25 µg/mL (≈ 0.308 µM)
